Our source for the Ki values is ChEMBL document CHEMBL1155548, “Synthesis and evaluation of new endomorphin-2 analogues containing (Z)-alpha,beta-didehydrophenylalanine (Delta(Z)Phe) residues” (J Med Chem, 2010).

The target of this test is Delta-type opioid receptor (Homo sapiens, UniProt P41143). The test can be described thus: Displacement of [3H]DPDPE from human delta opioid receptor expressed in HEK293 cells up to 100 uM. The test is classed as cell-based. In outline:
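Crude membranes from transfected cells: HN9.10 cells expressing rat μ-opioid receptor, competed against μ-selective agonist [³H]DAMGO; HEK293 cells expressing human δ-opioid receptor, competed against δ-selective agonist [³H]DPDPE. Competitive displacement with three independent experiments, fitted by non-linear regression; Ki derived from IC50 via Cheng–Prusoff equation.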

Delta-type opioid receptor, sequence (P41143 whole entry): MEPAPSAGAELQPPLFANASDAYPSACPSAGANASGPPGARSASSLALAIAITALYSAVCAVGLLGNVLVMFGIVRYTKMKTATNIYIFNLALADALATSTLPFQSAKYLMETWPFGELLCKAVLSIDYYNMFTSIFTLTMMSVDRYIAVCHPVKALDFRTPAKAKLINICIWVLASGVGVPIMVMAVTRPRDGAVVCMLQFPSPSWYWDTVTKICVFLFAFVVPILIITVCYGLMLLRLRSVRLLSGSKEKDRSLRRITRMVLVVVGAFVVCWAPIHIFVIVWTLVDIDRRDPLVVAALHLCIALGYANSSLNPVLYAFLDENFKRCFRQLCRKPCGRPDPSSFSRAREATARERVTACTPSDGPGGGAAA

Regarding `NC(=O)[C@H](Cc1ccccc1)NC(=O)/C(=C/c1ccccc1)NC(=O)[C@@H]1CCCN1C(=O)[C@@H](N)Cc1ccc(O)cc1`, the Ki entry is listed as “Not Active”.
